{"data": "Experimental data of several laboratories", "target": "Alpha-1D adrenergic receptor (ADRA1D, Homo sapiens, UniProt P25100)", "tested at": "10 µM", "One construct used (P25100 1-572)": "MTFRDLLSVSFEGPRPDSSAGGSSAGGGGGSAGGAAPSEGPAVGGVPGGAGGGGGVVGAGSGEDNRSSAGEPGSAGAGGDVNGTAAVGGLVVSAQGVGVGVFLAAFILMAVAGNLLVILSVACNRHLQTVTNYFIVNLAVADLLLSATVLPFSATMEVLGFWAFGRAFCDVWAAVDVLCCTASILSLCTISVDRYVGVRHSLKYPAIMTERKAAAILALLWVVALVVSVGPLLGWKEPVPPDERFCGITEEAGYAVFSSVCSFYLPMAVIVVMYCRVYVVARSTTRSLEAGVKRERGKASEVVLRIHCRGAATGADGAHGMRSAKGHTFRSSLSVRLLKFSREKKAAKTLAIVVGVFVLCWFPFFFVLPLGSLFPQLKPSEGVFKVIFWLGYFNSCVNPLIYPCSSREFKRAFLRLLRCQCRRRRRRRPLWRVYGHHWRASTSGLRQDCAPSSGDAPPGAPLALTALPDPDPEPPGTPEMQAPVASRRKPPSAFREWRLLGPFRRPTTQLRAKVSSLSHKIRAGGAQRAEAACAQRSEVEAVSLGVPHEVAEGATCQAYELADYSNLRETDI", "note": "Lines come from different studies, so protocols differ."}
{"Structure (SMILES)": "O=C(Nc1ccc(S(=O)(=O)N2CCC(Cl)CC2)cc1)c1ccc([N+](=O)[O-])o1", "assay": "ligand displacement, radioligand", "inhibition [%]": 8}
{"Structure (SMILES)": "CC(C)(C)OC(=O)N1CCCC1CNC1CCC(c2cc(F)ccc2F)(S(=O)(=O)c2ccc(Cl)cc2)CC1 (centres unmarked)", "assay": "cell-free assay", "inhibition [%]": 22.5}
{"Structure (SMILES)": "N#Cc1cc(Cn2c(N3CCCC3)nc3ccccc32)ccc1F", "assay": "ligand displacement", "inhibition [%]": -11.1}
{"Structure (SMILES)": "CCN(Cc1ccccc1C(F)(F)F)C(=O)C1CCN(S(=O)(=O)c2ccc3[nH]ncc3c2)CC1", "assay": "ligand displacement, radioligand", "inhibition [%]": 5}
{"Structure (SMILES)": "O=C(c1ccc(F)cc1)N(Cc1ccccc1)C1CCCCC1", "assay": "cell-free assay", "inhibition [%]": 7}
{"Structure (SMILES)": "CCN(CC)c1ccc(C2Nc3ccc(C(=O)c4ccccc4)cc3NC3=C2C(=O)CC(C)(C)C3)cc1 (centres unmarked)", "assay": "ligand displacement, radioligand", "inhibition [%]": 8}
{"Structure (SMILES)": "CC(=O)C1=C(C)N(c2cccc(C(F)(F)F)c2)C(=O)N[C@H]1c1ccc(C#N)nc1", "assay": "ligand displacement", "inhibition [%]": 7.7}
{"Structure (SMILES)": "CCCNc1nc2ccccc2n1Cc1ccc(Cl)cc1", "assay": "ligand displacement", "inhibition [%]": 10.2}
